Data as given in ChEMBL document CHEMBL1126100, “Anticancer activity in murine and human tumor cell lines of bis(platinum) complexes incorporating straight-chain aliphatic diamine linker groups” (J Med Chem, 1992).

Tests used:
Type in all cases: functional, cell-based
[1] = system: L1210 (DACH); assay: In vitro growth inhibition by the compound was determined in cisplatin-resistant murine L1210DACH cell lines; settings: Mus musculus
In short: (§1)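 Growth inhibition of murine leukemia lines (cisplatin-resistant variants and cisplatin-sensitive L1210S, P388S) followed a published procedure, read out as ID50. Values are mean ± SEM of 3 to 17 separate experiments, or averages of at least two experiments. Each experiment's value was the mean of duplicates.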

[2] = system: L1210; assay: In vitro growth inhibition by the compound was determined in cisplatin-sensitive murine L1210S cell lines; settings: Mus musculus; in short: as §1
[3] = system: P388PtR4; assay: In vitro growth inhibition by the compound was determined in cisplatin-resistant murine P388PtR4 cell lines; settings: Mus musculus; in short: as §1
[4] = system: P388/S; assay: In vitro growth inhibition by the compound was determined in cisplatin-sensitive murine P388S cell lines; settings: Mus musculus; in short: as §1
[5] = system: L1210 (PtR4); assay: In vitro growth inhibition by the compound was determined in cisplatin-resistant murine L1210PtR4 cell lines; settings: Mus musculus; in short: as §1
[6] = system: L1210 (DDP5); assay: In vitro growth inhibition by the compound was determined in cisplatin-resistant murine L1210DDP5 cell lines; settings: Mus musculus; in short: as §1
[7] = system: HCT-8; assay: In vitro growth inhibition by the compound was determined in human HCT-8 tumor cell lines
In short: (§2)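 ID50 (µM) for growth inhibition of human tumor lines: HCT-8 colon adenocarcinoma and the H23, AH125 and H520 non-small cell lung carcinomas. Reported as mean ± SEM of at least four experiments, or as the average of at least two separate experiments.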

[8] = system: NCI-H520; assay: In vitro growth inhibition by the compound was determined in human H520 tumor cell lines; in short: as §2
[9] = system: NCI-H23; assay: In vitro growth inhibition by the compound was determined in human H23 tumor cell lines; in short: as §2
[10] = system: AH125 cell line; assay: In vitro growth inhibition by the compound was determined in human AH125 tumor cell lines; in short: as §2

Row | Substance | ID50 [1] [nM] | ID50 [2] [nM] | ID50 [3] [nM] | ID50 [4] [nM] | ID50 [5] [nM] | ID50 [6] [nM] | ID50 [7] [nM] | ID50 [8] [nM] | ID50 [9] [nM] | ID50 [10] [nM]
1 | 0-Hexyl-1,3-diamine-platinum 2,2-dichloride | 9500 | 210 | 2260 | 210 | 190 | 380 |  |  |  | 
2 | CI-973 | 3600 | 1400 | 3700 | 220 | 5400 | 8600 | 4200 | 3900 | 3900 | 
3 | CISPLATIN | 2100 | 920 | 23300 | 700 | 19100 | 16100 | 1300 | 470 | 310 | 700
4 | mu-(1,5-pentanediamine-N,N')bis-(aminedioato(2-)-O,O'platimum (II)) | 9490 | 3830 | 16000 | 2060 | 13000 | 17200 | 4420 | 1830 | 1480 | 3680
5 | mu-(1,7-Heptanediamine-N,N')bis-(cis-aminedichloroplatimum (II)) | 500 | 220 | 910 | 140 | 730 | 1230 | 100 |  | 30 | 120
6 | mu-(1,7-nanodiamine-N,N')bis-(cis-aminedichloroplatimum (II)) | 1600 | 290 | 3200 | 210 | 2200 | 2800 | 190 | 140 | 56 | 260
